{"source": "ChEMBL document CHEMBL2396639", "about": "“Peptidomimetic modification improves cell permeation of bivalent farnesyltransferase inhibitors” (Bioorg Med Chem, 2013)", "key": {"A549 [1]": {"system": "A549", "assay": "Drug uptake in human A549 cells assessed as accumulation on plasma membrane at 25 uM after 3 hrs by confocal microscopy", "assay_type": "ADME, cell-based", "details": "a549, 3 h", "in_short": "(§1)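 A549 cells grown in RPMI 1640 with 10% heat-inactivated FBS at 37 °C, 5% CO2. Seeded on glass dish at 1×10^5 cells/mL, adhered overnight. Fluorescent BODIPY-labelled compound added from DMSO stock at 25 μM (0.1% DMSO final), 3 h at 37 °C. Cells washed four times with PBS, covered with Opti-MEM, imaged by laser scanning confocal microscopy.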"}, "[2]": {"target": "T1, Protein farnesyltransferase (Homo sapiens, UniProt P49354+P49356)", "assay": "Inhibition of recombinant FTase (unknown origin)-mediated K-Ras4B model peptide KKKKKKSK(Dans)TKCVIM farnesylation by fluorescence plate reader analysis in presence of FPP", "assay_type": "protein-complex assay", "in_short": "(§2)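 Recombinant mammalian FTase (50 nM) with dansylated K-Ras4B peptide (1 μM) and FPP (5 μM). Compound tested at 0–500 μM in 50 mM Tris HCl pH 7.5 at 30 °C. Reagents spotted separately, and buffer addition starts the reaction. Fluorescence (ex 340/em 520 nm) followed for 5 min on a plate reader, n = 3. IC50 converted to Ki by Cheng-Prusoff with peptide Km 0.033 μM.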"}, "[3]": {"target": "T1, Protein farnesyltransferase", "assay": "Inhibition of FTase-mediated prenylation in human A549 cells assessed as inhibition of HDJ-2 processing at 10 to 100 uM treated twice on day 1 and day 3 followed by incubation for 4 days by Western blot analysis", "assay_type": "cell-based", "in_short": "(§3)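 T24 cells (MEM) or A549 cells (RPMI 1640), each with 10% bovine serum. Cells treated twice with compound at 10, 30 and 100 μM, or DMSO control, then harvested on day 4 and lysed in Tris pH 7.6/Triton X-100 buffer. Lysate (5 µg) run on 7.5% SDS-PAGE, transferred to PVDF, probed with anti-HDJ-2. Read as band shift from processed to unprocessed HDJ-2, detected by HRP anti-rabbit IgG with ECL.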"}, "[4]": {"target": "T1, Protein farnesyltransferase", "assay": "Inhibition of FTase-mediated prenylation in human T24 cells assessed as inhibition of HDJ-2 processing at 10 to 100 uM treated twice on day 1 and day 3 followed by incubation for 4 days by Western blot analysis", "assay_type": "cell-based", "details": "T-24", "in_short": "as §3"}, "T-24": {"system": "T-24", "assay": "Inhibition of GGTase1-mediated prenylation in human T24 cells assessed as inhibition of Rap1A processing at 10 to 100 uM treated twice on day 1 and day 3 followed by incubation for 4 days by Western blot analysis", "assay_type": "cell-based", "in_short": "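T24 cells grown in MEM with 10% bovine serum. Treated twice with compound at 10, 30 and 100 μM, or DMSO control, then harvested on day 4 and lysed. Lysate (5 µg) run on 12.5% SDS-PAGE, transferred to PVDF, probed with anti-Rap1A. Geranylgeranylation read as shift from processed to unprocessed Rap1A band, detected by HRP anti-rabbit IgG with ECL.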"}, "A549 [5]": {"system": "A549", "assay": "Cellular uptake in human A549 cells at 25 uM after 3 hrs by confocal microscopy", "assay_type": "ADME, cell-based", "details": "a549, 3 h", "in_short": "as §1"}, "[6]": {"target": "T1, Protein farnesyltransferase", "assay": "Inhibition of FTase (unknown origin)-mediated K-Ras4B model peptide KKKKKKSK(Dans)TKCVIM farnesylation by microplate reader analysis", "assay_type": "protein-complex assay", "in_short": "as §2"}, "[7]": {"assay": "Drug uptake in human A549 cell cytosol at 25 uM after 3 hrs by confocal microscopy", "assay_type": "ADME, cell-based", "in_short": "as §1"}, "[8]": {"assay": "Drug uptake in human A549 cell nucleus at 25 uM after 3 hrs by confocal microscopy", "assay_type": "ADME, cell-based", "details": "a549, 3 h", "in_short": "as §1"}}, "note": "Activity calls are given as the source filed them. The calls are words filed in the database; no cut-off is given here. Residues, ends and D or L forms follow the SMILES beside them. *: point of attachment. X1 = NCC(CN)CCOc1cc(C(=O)*)cc(OCCC(CN)CN)c1OCCC(CN)CN; Ahx = NCCCCCC(=O)O", "data": [{"compound": "CC[C@H](C)[C@H](NC(=O)[C@@H](NC(=O)[C@H](CS)NC(=O)CCNC(=O)[C@H](CCCCNC(=O)CCC1=C2C(C)=CC(C)=[N+]2[B-](F)(F)n2c(C)cc(C)c21)NC(=O)c1cc(OCCC(CN)CN)c(OCCC(CN)CN)c(OCCC(CN)CN)c1)C(C)C)C(=O)N[C@@H](CCSC)C(=O)O", "values": [{"measurement": "Drug uptake", "setting": "A549 [1]", "result": "Not Active"}]}, {"compound": "CSCC[C@H](NC(=O)c1ccc(NC[C@@H](N)CS)cc1)C(=O)O", "values": [{"measurement": "Ki", "setting": "[2]", "result": 785, "unit": "nM"}]}, {"compound": "COC(=O)[C@H](CCSC)NC(=O)c1ccc(NC[C@H](CS)NC(=O)CCCCCNC(=O)c2cc(OCCC(CN)CN)c(OCCC(CN)CN)c(OCCC(CN)CN)c2)cc1", "values": [{"measurement": "inhibition", "setting": "[3]", "result": "Active"}, {"measurement": "inhibition", "setting": "[4]", "result": "Active"}, {"measurement": "inhibition", "setting": "T-24", "result": "inactive"}]}, {"compound": "CC1=CC(C)=[N+]2C1=C(CCC(=O)NCCCC[C@H](NC(=O)c1cc(OCCC(CN)CN)c(OCCC(CN)CN)c(OCCC(CN)CN)c1)C(=O)O)c1c(C)cc(C)n1[B-]2(F)F", "values": [{"measurement": "Drug uptake", "setting": "A549 [5]", "result": "Active"}]}, {"compound": "CC[C@H](C)[C@H](NC(=O)[C@@H](NC(=O)[C@@H](N)CS)C(C)C)C(=O)N[C@@H](CCSC)C(=O)O", "values": [{"measurement": "Ki", "setting": "[6]", "result": 1100, "unit": "nM"}]}, {"compound": "CC[C@H](C)[C@H](NC(=O)[C@@H](NC(=O)[C@H](CS)NC(=O)CCCCCNC(=O)c1cc(OCCC(CN)CN)c(OCCC(CN)CN)c(OCCC(CN)CN)c1)C(C)C)C(=O)N[C@@H](CCSC)C(=O)O", "note": "({X1-Ahx}-CVIM-OH)", "values": [{"measurement": "Ki", "setting": "[6]", "result": 5, "unit": "nM"}, {"measurement": "inhibition", "setting": "[3]", "result": "inactive"}, {"measurement": "Ki", "setting": "[2]", "result": 15, "unit": "nM"}]}, {"compound": "COC(=O)[C@H](CCSC)NC(=O)c1ccc(NC[C@H](CS)NC(=O)CCNC(=O)[C@H](CCCCNC(=O)CCC2=C3C(C)=CC(C)=[N+]3[B-](F)(F)n3c(C)cc(C)c32)NC(=O)c2cc(OCCC(CN)CN)c(OCCC(CN)CN)c(OCCC(CN)CN)c2)cc1", "values": [{"measurement": "Drug uptake", "setting": "[7]", "result": "Active"}, {"measurement": "Drug uptake", "setting": "[8]", "result": "Not Active"}]}, {"compound": "CSCC[C@H](NC(=O)c1ccc(NC[C@H](CS)NC(=O)CCCCCNC(=O)c2cc(OCCC(CN)CN)c(OCCC(CN)CN)c(OCCC(CN)CN)c2)cc1)C(=O)O", "values": [{"measurement": "Ki", "setting": "[2]", "result": 837, "unit": "nM"}]}]}
